Screening data from PubChem.
Shown are actives, neighbours in structure and some others; about 2% of the full set was active somewhere.
LMPTP inh: blocks human LMPTP phosphatase; P24666; recombinant LMPTP-A, OMFP fluorogenic substrate, fluorescence intensity; inhibition, % at 20 µM; 360,000 tested, 0.22% active;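 active = compounds that cut the enzyme signal by at least half of the control window in the single-dose screen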;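 note: plate controls were DMSO wells with enzyme plus substrate for no effect and substrate without enzyme for full effect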
Target sequence (P24666 whole entry, looked up): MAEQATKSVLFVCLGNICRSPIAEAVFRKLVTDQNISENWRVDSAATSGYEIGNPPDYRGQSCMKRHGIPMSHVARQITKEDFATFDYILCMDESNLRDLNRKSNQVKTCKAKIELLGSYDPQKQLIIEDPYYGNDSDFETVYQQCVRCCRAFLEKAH
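Test system: LMPTP-A phosphatase enzyme; input: 0.625 nM LMPTP-A final; reagent: OMFP substrate, 400 µM final; compound dosing: 20 µM single dose, 3% DMSO; incubation: 50 min dark incubation at room temperature; measured by: endpoint fluorescence intensity from OMFP dephosphorylation; measure: % inhibition relative to no-enzyme and uninhibited control wells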
Scp-1 inhibitor: inhibitors of human Scp-1 phosphatase; Q9GZU7; Recombinant Scp1, phosphopeptide, malachite green phosphate absorbance; inhibition, % at 20 µM; 340,000 tested, 0.88% active; AID 493091;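 active = inhibition above about 50% at 20 µM, limit read from the data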;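 note: plate controls were DMSO wells with enzyme for no effect and wells lacking enzyme for full effect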
Target sequence (Q9GZU7 76-261 limits assumed): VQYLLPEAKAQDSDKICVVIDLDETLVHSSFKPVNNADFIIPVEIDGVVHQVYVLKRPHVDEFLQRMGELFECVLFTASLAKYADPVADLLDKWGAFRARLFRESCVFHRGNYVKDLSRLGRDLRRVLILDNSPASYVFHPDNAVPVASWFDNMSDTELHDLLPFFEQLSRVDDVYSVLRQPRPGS
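Test system: SCP-1 phosphatase catalytic domain, residues 76-261 | Compound dosing: One concentration, 20 µM, with 1.0% DMSO | Schedule: 45 min room-temperature reaction, 5 min colour, 30 min stabiliser | Detection: Absorbance at 630 nm | Read-out basis: % inhibition of SCP-1 phosphate liberation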
Rpn11 inh: Rpn11 (human) deubiquitinase inhibition | O00487 | human 26S proteasome, Ub4-pepOG fluorescence polarization; 20S core pre-blocked with epoxomicin | inhibition, % at 20 µM | 360,000 tested, 0.59% active | AID 588493;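 active = inhibition at 20 µM, scaled to each plate's controls, above about 33%, limit read from the data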
Target sequence (O00487 whole entry, looked up): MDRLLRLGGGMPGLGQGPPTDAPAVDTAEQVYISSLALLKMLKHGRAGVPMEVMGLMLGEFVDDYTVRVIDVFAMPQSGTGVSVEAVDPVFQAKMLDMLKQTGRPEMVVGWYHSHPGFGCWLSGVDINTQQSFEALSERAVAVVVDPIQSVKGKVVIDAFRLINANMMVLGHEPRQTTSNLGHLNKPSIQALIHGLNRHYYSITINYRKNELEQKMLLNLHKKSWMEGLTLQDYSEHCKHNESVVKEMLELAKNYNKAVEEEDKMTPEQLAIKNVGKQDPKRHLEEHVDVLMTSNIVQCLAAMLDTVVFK
DNMT1 inh: blocks human DNA methyltransferase DNMT1; 360,000 tested, 0.83% active; inhibition (reported as % activation of signal), % at 10 µM; DNMT1 molecular beacon, Hinp1I cleavage, fluorescence; in the data active = inhibition above about 50%
STEP block: blocks human striatal-enriched tyrosine phosphatase. P54829. recombinant STEP, OMFP fluorogenic substrate, fluorescence. inhibition, % at 20 µM. 360,000 tested, 0.25% active. AID 588621;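 active = inhibition at 20 µM, scaled per plate between control wells, above about 37%, limit read from the data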;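 note: 0% = DMSO with enzyme and substrate and 100% = substrate only without enzyme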
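material = STEP tyrosine phosphatase | reagent = fluorogenic phosphatase substrate OMFP at 25 µM final | doses = single compound dose of 20 µM, 1% DMSO final | schedule = 20 min reaction, room temperature, in the dark | measured by = fluorescence, 480/540 nm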
Beacon interf DR: beacon fluorescence artifact, dose response counter-screen. shares compounds with DNMT1 inh. 200 tested, under 10 active. IC50, µM. molecular beacon fluorescence, spectral interference counter-screen; call rule not given here
DNMT1 inh conf: confirmation of human DNMT1 inhibitors. shares compounds with DNMT1 inh. DNMT1 molecular beacon HinP1I cleavage, fluorescence. inhibition, % at 10 µM. 2,300 tested, 8% active;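 active = average inhibition of at least 30% in the single-concentration confirmation test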
Beacon interf: counter-screen for DNMT1 inhibitors: spectral interference. shares compounds with DNMT1 inh. DNMT1 molecular beacon spectral interference counterscreen, fluorescence 485/520. activation (fluorescence interference), % at 10 µM. 2,300 tested, 1% active;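 active = activation of at least 30% at 10 µM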;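 note: DNMT1 catalytic domain with a HinP1I cleavage step and a FAM/dabcyl DNA beacon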
Starred values were filed as active, the others as inactive; / = not tested or not shown; ! = not confirmed by another sample.

SMILES | LMPTP inh | Scp-1 inhibitor | Rpn11 inh | DNMT1 inh | STEP block | DNMT1 inh conf | Beacon interf | others
CC(C)N(CCNCc1nnc(-c2ccccc2)o1)C(C)C | -1 | -8 | 1 | 3 | 1 | / | /
CCOC(=O)C1CCCN(c2nc3ccccc3nc2NS(=O)(=O)c2ccc(C)cc2)C1 (stereo unspecified) | 2 | -8 | 5 | 1 | 4 | / | /
Cc1cc2cc(CNC(=S)Nc3ccc(OC(F)(F)F)cc3)ccc2n1C | 2 | 3 | -24 | 57* | -3 | 1 | 4
O=C(O)C(c1ccccc1)N1C(=O)/C(=C\c2ccc(-c3ccc(Br)cc3)o2)SC1=S (stereo unspecified) | 65* | 20 | / | 93* | 11 | 93* | -2 | Beacon interf DR=47*
COc1ccc(CCNC(=O)C2CCCN(S(=O)(=O)c3ccccc3)C2)cc1 (stereo unspecified) | 0 | -2 | 0 | 82* | 0 | 2 | 2
CC1(C(=O)NS(=O)(=O)c2ccc3c(c2)CCO3)CCN1C(=O)C1(c2ccc(Cl)cc2)CC1 (stereo unspecified) | -2 | / | -1 | 1 | -2 | / | /
CC1=C/C(=C\c2ccc(Br)o2)C(=O)O1 | 11 | 82* | 5 | 106* | 24 | 46* | -2 | Beacon interf DR=>99
CCOC(=O)[C@]12CCCC=C1N(CCC1=CCCCC1)C(=O)[C@H](CC(=O)NCc1cccs1)C2 | 1 | / | / | / | / | / | /
O=C(c1ccc(=O)oc1)N1CCOCC1 | -1 | 77* | -15 | 103* | 15 | 64* | -3 | Beacon interf DR=>99
CN(CCOc1ccc(Cl)cc1)C(=O)C1CCN(C(=O)c2ccc(Cl)cc2)CC1 | 0 | 1 | 4 | -1 | -1 | / | /
Cc1cc(C)n2nc(SCC(=O)Nc3ccc(F)c(F)c3F)nc2n1 | 0 | -10 | -6 | -1 | 2 | / | /
CCn1c2ccccc2c2cc(CN3CCN(S(=O)(=O)Cc4ccccc4)CC3)ccc21 | 7 | 2 | 0 | 60* | 4 | 1 | 3
COc1ccc(-c2cc3nc4ccccc4n3c(N)c2C#N)cc1 | 58* | 17 | 19 | 52* | 62* | 8 | 7
COc1cccc(C(O)c2ncc(-c3ccccc3)[nH]2)c1 (stereo unspecified) | -1 | / | 4 | 0 | 4 | / | /
O=C1C2C3C=CC(C3)C2C(=O)N1Nc1ccc([N+](=O)[O-])cc1[N+](=O)[O-] (stereo unspecified) | -3 | -2 | -2 | -5 | 0 | / | /
O=C(O)c1cccc(-n2cccc2/C=C/[N+](=O)[O-])c1 | 5 | 85* | -20 | 89* | 21 | 5 | -1
Nc1c(N(CCC2=CCCCC2)C(=O)COc2ccc(F)cc2Cl)c(=O)[nH]c(=O)n1Cc1ccccc1 | -2 | -10 | 4 | 54* | 3 | 2 | 2
CCCc1nnc(NC(=O)Nc2ccc(OC)cc2)s1 | 0 | -9 | 2 | 0 | -1 | / | /
CCc1cccc(OCCCCN(CC)CC)c1 | 0 | -5 | 3 | 55* | 0 | 4 | 5
C[c-]1[c-](C)[c-](C)[c-](C)[c-]1C.[Fe].c1cc2nccc(N3CCCC3)[c-]2c1 (stereo unspecified) | 71* | 68*! | -106 | 102*! | 77* | 4 | 4
COCCn1c(-c2ccc(OC)cc2)nc2ccccc21 | 1 | -11 | 6 | -1 | 0 | / | /
COc1ccc(-c2nnc(NC(=O)Cc3ccccc3)s2)c(OC)c1 | -2 | -9 | -2 | 13 | -1 | / | /
COc1ccc(Nc2c(C)cccc2C)cc1 | 1 | -13 | -7 | -5 | 2 | / | /
CC[C@@H](NCCCn1cnc2c(SC)ncnc21)c1ccccc1 | -2 | / | -4 | 0 | 0 | / | /
O=c1oc(/C=C/c2ccco2)nc2sc3c(c12)CCC3 | 3 | 11 | 2 | 108* | 2 | 6 | 8
SMILES | LMPTP inh | Scp-1 inhibitor | Rpn11 inh | DNMT1 inh | STEP block | DNMT1 inh conf | Beacon interf | others
CCc1ccc(NC(=O)Cn2c(=O)c3cccn3c3ccccc32)cc1 | 1 | -7 | 9 | 55* | 3 | 5 | 1
CC(NS(=O)(=O)c1ccc2[nH]c(=O)[nH]c2c1)c1ccc(F)cc1 (stereo unspecified) | -2 | / | -2 | -3 | -2 | / | /
COc1ccc(C=NNC(=O)c2ccccc2OCc2ccc(F)cc2)c(OC)c1 | 12 | -3 | 5 | -6 | 1 | / | /
CCOC(=O)C1CCCN(C(=O)c2cc(-c3ccco3)nc3ccccc23)C1 (stereo unspecified) | 51* | 85* | 15 | 100* | 20 | 65* | -1 | Beacon interf DR=>99
Cc1ccc(OCC(=O)c2c(N)n(C)c(=O)n(C)c2=O)c([N+](=O)[O-])n1 | 2 | 66* | -30 | 82* | 4 | 23 | 3
C[C@H]1CN([C@@H](C)CO)C(=O)c2cc(Br)cnc2O[C@@H]1CN(C)C(=O)Nc1ccc(C(F)(F)F)cc1 | -4 | / | 2 | 0 | 2 | / | /
COc1cccc(-c2[nH]nc3c2C(c2ccoc2)C(C#N)=C(N)O3)c1 (stereo unspecified) | 0 | 17 | -4 | 67* | 1 | 4 | 1
COc1ccc(C(=O)Nc2nnc(S(=O)(=O)N3CCOCC3)s2)cc1 | 0 | -11 | 4 | -3 | -1 | / | /
COc1cccc(C2C(C#N)=C(N)OC3=C2C(=O)CC(c2ccco2)C3)c1OCc1ccc(F)cc1 (stereo unspecified) | 38 | 8 | 12 | 10 | 2 | / | /
Cc1cc2ccccc2cc1CN1CCOCC1 | -2 | -5 | -8 | 58* | 1 | 7 | 7
Cc1c(C(=O)OCC(=O)N2CC(=O)Nc3ccccc32)oc2ccc(Br)cc12 | 1 | -6 | 2 | 51* | 5 | 1 | 2
COc1ccc(C(=O)Nc2ccccc2C(=O)Nc2cccc(C)n2)cc1 | 0 | 8 | -1 | 83* | -1 | 15 | 4
COc1ccc(CCC(=O)N2CCN(S(=O)(=O)c3ccc(C)cc3)CC2)cc1 | 0 | 4 | 0 | 1 | -4 | / | /
OC(c1cc(Cl)cc(Cl)c1)c1ncc(-c2ccccc2F)[nH]1 (stereo unspecified) | 2 | / | -1 | -6 | 1 | / | /
Clc1cccc(Nc2nc(-c3ccncc3)nc3ccccc23)c1 | 7 | -14 | 7 | -5 | 4 | / | /
Cc1ccc(/C=C/C(=O)N2CCc3ccccc32)o1 | 2 | 52* | -13 | 86* | 4 | 8 | 2
O=[N+]([O-])c1ccc(/C=C/C2=NN(c3ccccc3)C(c3ccco3)C2)o1 (stereo unspecified) | 10 | 79* | / | 75* | 5 | 2 | 5
